Measured values collected from several papers.
Lines come from different studies, so protocols differ.
Target: Insulin receptor-related protein (INSRR, Homo sapiens, UniProt P14616)

Compound	observed	method	concentration	remaining binding
CN(CCCC(F)(F)F)c1nccc(-c2cnn3ncccc23)n1	binding		1 µM	100%
CCC(=O)N[C@H]1CC[C@@H](C(=O)N(C)c2ccc(-c3nc4ccccc4o3)cc2)C1	cell-free assay	competition with immobilised ligand	1 µM	100%
O=C(c1ccc(Nc2ncc(Cl)c(-c3cc4ccccc4s3)n2)cc1)N1CCC(N2CCCC2)CC1	binding	competition with immobilised ligand	1 µM	25%
COc1cc(-c2cn(C3CCc4ccccc4N(CC(F)(F)F)C3=O)nn2)ccc1-n1ccc(C)n1 (stereo not shown)	cell-free assay	competition with immobilised ligand	1 µM	100%
COc1ncc2cc3ccccc3nc2c1C#N	cell-free assay	competition with immobilised ligand	5 µM	100%
CN(c1nccc(-c2cnn3ncccc23)n1)C1CC1	binding		1 µM	100%
CN(C)C(=O)Cn1cc(-c2nc(C3(c4ccc(-c5cnc(N)nc5)cc4)CC3)no2)cn1	cell-free assay	competition with immobilised ligand	1 µM	100%
CN(C)c1nccc(-c2cnn3ncccc23)n1	binding		1 µM	92%
COc1cnc(Nc2cccc(S(N)(=O)=O)c2)nc1N1CCN(c2ccccc2)CC1	binding	competition with immobilised ligand	1 µM	100%
NS(=O)(=O)c1cc(NC(=O)C2(c3ccccc3Cl)CC2)ccc1Oc1cccc(Cl)c1	cell-free assay	competition with immobilised ligand	1 µM	95%
CN(C)c1ncc(F)c(-c2cnn3ncccc23)n1	binding		1 µM	100%
CNC(=O)[C@@H]1CC[C@@H](n2c(-c3ccc4cnccc4c3)nc3ccc(C(=O)NCc4cccc(C(N)=O)c4)cc32)C1	binding	competition with immobilised ligand	1 µM	92%
N[C@@H]1CCN(c2nccc(-c3cnn4ncccc34)n2)C1	binding		1 µM	100%
O=C(NCCCC1CCCCC1)c1ccc(CNC(=O)c2cnn(-c3ccccc3)c2C(F)(F)F)cc1	cell-free assay	competition with immobilised ligand	0.1 µM	100%
O=C(Nc1c[nH]nc1C(=O)NC1CCNCC1)c1cc(F)cc(F)c1	binding	competition with immobilised ligand	1 µM	92%
O=C(c1ccc(Nc2ncc(Cl)c(-c3ccc(Cl)s3)n2)cc1)N1CCC(N2CCCC2)CC1	binding	competition with immobilised ligand	1 µM	23%
Cc1cnn2ncc(-c3ccnc(N(C)C)n3)c2c1	binding		1 µM	97%
O=C(c1ccc(Nc2nccc(-c3cc4ccccc4s3)n2)cc1)N1CCC(N2CCCC2)CC1	binding	competition with immobilised ligand	1 µM	99%
CNC(=O)Nc1ccc2c(c1)CC[C@@]21OC(=O)N(CC(=O)N(Cc2ccc(F)cc2)[C@@H](C)C(F)(F)F)C1=O	cell-free assay	competition with immobilised ligand	1 µM	96%
C[C@H]1CCN(c2nccc(-c3cnn4ncccc34)n2)C1	binding		1 µM	98%
O=C1CCc2cc(Nc3cc(OC4CCOCC4)c([N+](=O)[O-])cc3Cl)ccc2N1	cell-free assay	competition with immobilised ligand	1 µM	100%
C=CC(=O)N1CCC(C(=O)NCC(=O)N2CCN(c3nc(-c4cnc(N)nc4C(F)F)nc(N4CCOCC4)n3)CC2)CC1	binding	competition with immobilised ligand	1 µM	96%
